# Source: PubChem
# FLuc act counter: affects firefly luciferase, flagging false hits in luciferase stimulation screens. P08659. activation factor at 10 µM. AID 1027. ATPlite luciferase biochemical, luminescence, 10 min; 0 = ATP-free wells, 1 = DMSO control. 200,000 tested, under 10 active;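 active = luciferase activation factor, scaled between plate controls, of at least 2 with compound at 10 µM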
# Target sequence (P08659 whole entry, looked up): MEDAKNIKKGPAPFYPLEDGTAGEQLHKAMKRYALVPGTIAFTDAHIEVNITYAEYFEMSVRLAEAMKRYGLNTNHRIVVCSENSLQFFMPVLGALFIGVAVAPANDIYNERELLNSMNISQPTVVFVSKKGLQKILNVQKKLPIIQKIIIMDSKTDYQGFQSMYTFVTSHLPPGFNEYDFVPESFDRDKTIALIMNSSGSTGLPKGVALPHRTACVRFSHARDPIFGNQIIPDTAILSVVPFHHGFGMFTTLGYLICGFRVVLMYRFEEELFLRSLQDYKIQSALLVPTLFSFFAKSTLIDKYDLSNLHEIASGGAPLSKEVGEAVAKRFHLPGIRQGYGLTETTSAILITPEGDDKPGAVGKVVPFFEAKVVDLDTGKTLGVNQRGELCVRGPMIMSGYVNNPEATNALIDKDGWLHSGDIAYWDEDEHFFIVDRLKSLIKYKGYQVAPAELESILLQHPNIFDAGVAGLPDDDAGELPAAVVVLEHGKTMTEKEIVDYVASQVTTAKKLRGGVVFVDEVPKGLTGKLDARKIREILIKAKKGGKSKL
#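 System: luciferase plus luciferin reagent, cell-free; medium: PBS as buffer for the ATP substrate; dosing: test compounds dosed from 2 mM stocks in 100% DMSO; timing: 10 min post-reagent at room temperature; measured by: luminescence measurement of luciferase light output; evaluation: luciferase activation, seen as luminescence increase over controls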
# PPC-1+TRAIL kill: kills PPC-1 cancer cells in the presence of TRAIL; PPC-1 cells + TRAIL, ATPLite viability luminescence; AID 1443; cell killing (% activity), % at 4 µM or 5 µM; 220,000 tested, 0.41% active;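 active = cell killing above 50% in the first pass at 4 µM, then a duplicate retest at 5 µM averaging 50% or more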;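 also: plate controls were cells with TRAIL plus DMSO for no effect and medium-only wells lacking cells for full effect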
# TRAIL sens C8: sensitizes caspase-8 expressing cells to TRAIL; NB7+C8 cells + TRAIL, ATPlite viability luminescence; inhibition (viability loss, TRAIL sensitization), % at 10 µM; 360,000 tested, 1% active;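 active = compounds causing at least 50% loss of cell viability in the single-dose screen, relative to plate controls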
# STAT3 blocker: reduces IL-6 driven STAT3 reporter signal. U3A cells, IL-6 STAT3-luciferase reporter, luminescence; host cell line lacks STAT1. inhibition, % at 5.5 µM. 190,000 tested, 0.89% active. AID 862;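 active = inhibition above the mean inhibition across all screened compounds plus 3 SD, cut at about 44% in these data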;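 also: 0% = DMSO only wells and 100% = 100 µM nifuroxazide control wells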
# FLuc inh counter: Photinus pyralis luciferase inhibition counter-screen | P08659 | ATPLite firefly luciferase biochemical luminescence, 10 min | inhibition, % at 10 µM | 200,000 tested, 1.5% active;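 active = inhibition above about 50% when tested at 10 µM, limit read from the data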
# HSP90 refold inh: HSP90 refolding inhibition in rabbit reticulocyte lysate. AID 1789. luciferase refolding luminescence, 3 h. 290,000 tested, 0.91% active. inhibition, % at 5.6 µM;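 active = inhibition above the screen-wide mean plus 3 SD, computed separately per campaign, cut at about 16% in these data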;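 also: 0% = DMSO wells and 100% = 60 µM geldanamycin wells; inhibitors lower the luminescence because luciferase stays unfolded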
# Active calls of the source: *; nt = not tested or not shown. Only some compounds are listed: those with a hit (about 2.2% of all), similar ones and a draw of the others.
SMILES,FLuc act counter,PPC-1+TRAIL kill,TRAIL sens C8,STAT3 blocker,FLuc inh counter,HSP90 refold inh
Nc1ccccc1C(=O)NN=Cc1cccnc1,nt,nt,60.0*,nt,nt,nt
O=S(=O)(c1cnc(Cl)c(Cl)c1)N1CCCc2ccccc21,1,42.6,-0.5,-6.0,-4.1,2.6
COc1ccc(C(C(=O)NCC2CCCO2)N(C(=O)c2snc(C(N)=O)c2N)c2ccc(C)cc2)cc1OC (configuration not stated),nt,nt,9.9,nt,nt,5.2
[O-]/[N+](=C/c1cccnc1)c1ccc(Br)cc1,0.9,14.0,9.5,-9.5,13.2,0.1
CCCCCc1cc(=O)oc2c(C(CCN(CC)CC)c3cc(OC)c(OC)c(OC)c3)c(OC)cc(OC)c12 (configuration not stated),nt,12.7,75.0*,nt,nt,nt
O=C(C1=C[C@@H](c2coc3ccccc3c2=O)C[C@@H](OCCCCO)O1)N1CCN(Cc2ccc3c(c2)OCO3)CC1,1,10.0,2.1,nt,1.5,16.8*
Cc1ccc(/C(N)=N/OC(=O)c2ccco2)cc1,0.4,-6.6,38.6,30.7,59.9*,7.8
O=C(Nc1ncc(Cc2ccccc2)s1)c1cccs1,0.6,1.6,51.4*,13.3,35.7,12.8
CN(C(=O)c1ccco1)c1nc2c(s1)CCCC2,0.2,48.1,59.4*,31.9,77.3*,5.5
COc1ccc(S(=O)(=O)NNC(=O)C2COc3ccccc3O2)cc1[N+](=O)[O-] (configuration not stated),nt,nt,9.8,nt,nt,nt
Oc1ccc(-c2cnc(-c3ccc(O)cc3)nc2)cc1,nt,nt,80.3*,nt,nt,11.8
O=C(O)c1cc(NN=C2c3ccccc3-c3ccccc32)ccc1Cl,nt,nt,7.7,nt,nt,-6.2
COc1ccccc1NC(=O)CCCC(=O)OCC(=O)c1ccc(F)cc1,nt,nt,-0.2,nt,nt,-1.1
CC(=O)Nc1nc2cc3c(cc2s1)OCCO3,nt,nt,-2.9,nt,nt,17.4*
CC(=O)c1ccc(NC(=O)c2noc3c2CCC3)cc1,0.8,35.0,39.3,66.5*,19.3,21.3*
Nc1[nH]c(N=NC(=O)c2ccccc2O)c2ccccc12,0.1,46.5,72.2*,20.9,85.4*,-0.8
CCOC(=O)CC(NC(=O)c1cccc2c1C(=O)N(Cc1cccnc1)C2)c1ccc(OC(C)C)cc1 (configuration not stated),1,-5.6,-1.8,11.9,1.2,0.4
COc1cc2c(cc1OC)C(c1cc(Br)ccc1F)N(C(=O)CCl)CC2 (configuration not stated),nt,nt,94.6*,nt,nt,9.2
O=C(N/N=C/c1cn(-c2ccccc2)nc1-c1cc2ccccc2o1)c1cccnc1,0.8,34.4,55.0*,-65.0,19.4,-4.4
O=C1c2ccccc2C(=O)c2c1oc(C(F)(F)F)c2C(=O)c1ccccc1,1,20.1,96.1*,1.6,2.8,-1.1
CCOC(=O)c1cc(C(=O)Nc2cccc(C)c2)nn1C,0.4,21.0,34.1,-2.1,59.6*,5.5
O=C(Nc1nc(-c2ccccc2)cs1)c1ccccc1F,nt,nt,-4.5,nt,nt,1.6
COCCN1C(=O)COc2ccccc2C1C(=O)NCc1ccccc1 (configuration not stated),nt,nt,-5.7,nt,nt,nt
Cc1ccc(OCC(=O)Nc2ccc3c(c2)OCO3)c(C)c1,0.5,35.6,17.5,0.3,54.5*,-1.7
COc1ccc(NC(=O)c2cc3ccccc3o2)cc1,0.5,40.3,37.9,0.6,52.6*,-3.2
SMILES,FLuc act counter,PPC-1+TRAIL kill,TRAIL sens C8,STAT3 blocker,FLuc inh counter,HSP90 refold inh
c1ccc(-c2noc(-c3ccccc3-c3ccccc3)n2)cc1,1,5.6,0.1,18.1,-4.2,0.3
Cc1c(NC(=O)c2c(N)sc3c2CCCC3)c(=O)n(-c2ccccc2)n1C,0.9,1.2,-6.8,-5.9,5.9,-0.3
CCn1c(/C=C/c2cc[n+](C)cc2)nc2ccccc21,nt,nt,14.7,nt,nt,0.4
O=C(CSc1nnc(NC(=O)c2ccc(F)cc2)s1)NCc1ccco1,nt,nt,56.4*,nt,nt,1.9
Clc1ccc(N=NN2CCOCC2)cc1,nt,18.6,-12.2,nt,nt,1.2
COc1cccc(C(=O)Nc2nnc(SCC(=O)NC3CCCC3)s2)c1,nt,nt,57.3*,nt,nt,-2.7
N#CC1(c2ccc(NC(=O)c3ccccc3)cc2)CCCC1,0.4,34.3,53.6*,6.1,60.7*,-2.9
COC(=O)CCC(=O)N1CCC(Oc2cccc(C(=O)NCc3ccccn3)c2)CC1,nt,nt,-2.0,nt,nt,nt
